From ChEMBL document CHEMBL4680062, “Structure-property studies of an imidazoquinoline chemotype with antitrypanosomal activity” (RSC Med Chem, 2020) come the findings set out here.

Molecules are shown by their SMILES.

The logD is lipophilicity at a set pH, counting ionised and neutral species. A low value points to lower lipophilicity. A word on the Cmax: it is the peak of the concentration-time curve. As a reminder, the Tmax is the time at which the peak concentration occurs. The half-life is the time in which the quantity being followed falls by half. By AUC is commonly meant the area under the concentration-time curve, a measure of exposure.

Data set [1] in a line: Intrinsic clearance in human liver microsomes by LC/MS/MS analysis. It counts as ADME, Microsome. Particulars: read-out: CLH; call rule not given here.
A short description of data set [2]: Intrinsic clearance in Han Wistar rat hepatocytes assessed per million cells at 1 uM by LC/MS/MS analysis. The settings on record: read-out: CLH. The format is ADME, cell-based, Hepatocyte.
Data set [3] in a line: 1-Octanol-aquoues buffer distribution coefficient, log D of compound at pH 7.4 by UPLC-MS based shake flask method. The settings on record: 1-octanol/aqueous buffer. It counts as physicochemical.
Data set [4] is described as follows: Cmax in NMRI mouse at 10 mg/kg, ip measured up to 24 hrs by LC/MS/MS analysis. The arrangement: route intraperitoneal, dose 10 mg/kg, time <=24. The settings on record: in vivo. The format is ADME, organism-based. The essentials: (§1)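 Female NMRI mice (n=3) dosed IP at a target of 10 mg/kg. Vehicle: 1% DMSO and 99% of a 20% Captisol solution in water. Drug levels measured in peripheral blood.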

The nature of data set [5]: Tmax in NMRI mouse at 10 mg/kg, ip measured up to 24 hrs by LC/MS/MS analysis. The settings on record: in vivo. The format is ADME, organism-based. An outline of the steps: as §1
A short description of data set [6]: Ratio of drug level in brain to plasma in NMRI mouse at 10 mg/kg, ip measured up to 24 hrs by LC/MS/MS analysis. It counts as ADME, organism-based. Particulars: brain and plasma, read-out: BPR.
Data set [7] is described as follows: Half life in NMRI mouse at 10 mg/kg, ip measured up to 24 hrs by LC/MS/MS analysis. The settings on record: in vivo. It counts as ADME, organism-based. The essentials: as §1
Data set [8] can be described thus: AUC in NMRI mouse at 10 mg/kg, ip measured up to 24 hrs by LC/MS/MS analysis. The format is ADME, organism-based. The settings on record: in vivo. Further details: route intraperitoneal, dose 10 mg/kg, time <=24. The essentials:
as §1

Data set [9] can be described thus: Drug exposure in NMRI mouse brain at 10 mg/kg, ip measured after 4 hrs by LC/MS/MS analysis. The format is ADME, organism-based. The settings on record: in vivo.
Data set [10] in a line: Drug exposure in NMRI mouse blood at 10 mg/kg, ip measured after 4 hrs by LC/MS/MS analysis. The format is ADME, organism-based. The settings on record: in vivo. The essentials: as §1

Regarding `Cn1c(=O)n(C2CCNCC2)c2c3cc(-c4cn[nH]c4)ccc3ncc21`, the microsomal CLint in data set [1] was determined as 3 µL/min/mg. Moreover, the hepatocyte CLint at 1 µM in data set [2] is 1 µL/min/1e6 cells. The logD in data set [3] was 0.1.
`Cn1c(=O)n(-c2ccc(C(C)(C)C#N)cc2)c2c3cc(-c4cn[nH]c4)ccc3ncc21` had a Cmax in data set [4] of 570 ng/mL. For the same compound, the Tmax in [5] came out at 30 min. The microsomal CLint in data set [1] came to 38 µL/min/mg. For the same compound, the hepatocyte CLint at 1 µM in data set [2] amounted to 7.9 µL/min/1e6 cells. Moreover, the Kp at 24 h in data set [6] was 0.026. Further, in [7], the half-life is 78 min. Further, the AUC at 24 h in data set [8] came out at 920 ng·h/mL. Besides, the Drug uptake result in data set [9] and in data set [10] was “Not Active” each time. In data set [3], this compound displayed a logD of 3.
